Data from ChEMBL document CHEMBL1125525, “5'-Azido-delta 8-THC: a novel photoaffinity label for the cannabinoid receptor” (1992).

Columns and labels:
Type in all cases: functional
Mus musculus [1] = species: Mus musculus; experiment: Percent inhibition measured in terms of the maximum possible effect (MPE)on latency by mouse tail-flick assay
Summary of the method: (§1)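 Male ICR mice dosed intravenously; same animals scored for decreased locomotor activity (sedation), ring immobility (catalepsy), hypothermia and tail-flick antinociception. Dose-response data analysed by ANOVA; ED50 (mg/kg) with 95% confidence limits as potency, maximum effect as efficacy: percent inhibition of locomotion, change in °C for hypothermia, percent immobility for catalepsy, percent maximum possible effect on tail-flick latency.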

Mus musculus [2] = experiment: Compound was evaluated by in vivo administration for Percent inhibition of locomotion in mice; summary of the method: as §1
Mus musculus [3] = experiment: Induction of ring immobility (catalepsy), measured by in vivo administration of drug in mouse; summary of the method: as §1
Mus musculus [4] = species: Mus musculus; experiment: Antinociception measured in terms of the maximum possible effect (MPE)on latency by mouse tail-flick assay; summary of the method: as §1
Mus musculus [5] = experiment: Compound was evaluated by in vivo administration for its ability to produce hypothermia (change in temperature); summary of the method: as §1
Mus musculus [6] = experiment: Compound was evaluated by in vivo administration for its ability to produce sedation; summary of the method: as §1
Mus musculus [7] = experiment: Compound was evaluated by in vivo administration for percent inhibition of locomotion in mice; summary of the method: as §1

| SMILES | Inhibition (Mus musculus [1]) [%] | Inhibition (Mus musculus [2]) [%] | ED50 (Mus musculus [3]) [mg/kg] | Immobility (Mus musculus [3]) [%] | ED50 (Mus musculus [4]) [mg/kg] | ED50 (Mus musculus [5]) [mg/kg] | ED50 (Mus musculus [6]) [mg/kg] | Inhibition (Mus musculus [7]) [%] |
| --- | --- | --- | --- | --- | --- | --- | --- | --- |
| CC1=CC[C@@H]2[C@@H](C1)c1c(O)cc(CCCCCN=[N+]=[N-])cc1OC2(C)C | 100 | 73 | 0.8 | 57 | 0.1 | 0.8 | 0.2 |  |
| CCCCCc1cc(O)c2c(c1)OC(C)(C)[C@@H]1CC=C(C)C[C@@H]21 [DELTA-8-TETRAHYDROCANNABINOL] | 100 |  | 5.2 | 58 | 1.5 |  | 1.9 | 79 |
